These results are taken from ChEMBL document CHEMBL4038317, “Discovery of a Benzamide Derivative That Protects Pancreatic β-Cells against Endoplasmic Reticulum Stress” (J Med Chem, 2017).

Activity calls are given as the source filed them. The calls are words filed in the database; no cut-off is given here.

Data set [1] concerns INS1. The data set can be described thus: Cytoprotective activity against tunicamycin ER stress-induced apoptosis in rat INS-1 cells assessed as viable cells at 0.1 uM after 48 hrs by phase contrast microscopic analysis. Type of data set: functional, cell-based. In a few lines:
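INS-1 cells were exposed to tunicamycin 0.1 μg/mL with compound (0.1 μM) or DMSO for 48 h. Live-cell phase-contrast images were taken at 10×; 3 independent experiments.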

The test system of data set [2] is Mus musculus. Nature of the data set: Toxicity in STZ-induced diabetic C57BL/6 mouse model assessed as effect on alpha-cells at 5 mg/kg, ip administrated qd with streptozotocin for 5 days followed by compound administration alone for 2 more weeks by DAPI-staining based confocal microscopic analysis. The data set is classed as organism-based. The note with it: in vivo, 120 h. In a few lines:
(§1)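 At the end of treatment in the STZ mouse model, pancreases were formalin-fixed, paraffin-embedded and serially sectioned at 100 μm intervals. Six sections were stained for insulin and glucagon with DAPI counterstain and imaged by confocal microscopy. Insulin-positive cells demarcated islets; total islet area per section and cells per islet were quantified.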

Data set [3] has as its system Beta-TC6. The data set can be described thus: Cytoprotective activity in mouse BetaTC6 cells assessed as protection against tunicamycin-induced ER stress-mediated reduction in cell viability after 3 days by CellTiter-Glo assay. The data set is classed as functional, cell-based. In a few lines: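 βTC6 cells, 3×10^3 per well, were exposed to tunicamycin 0.3 μg/mL with compound or DMSO for 72 h. Intracellular ATP was read by luminescence and expressed as fold of no-tunicamycin cells. Triplicate wells, three independent experiments.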
(In ATP-based viability assays light output follows the ATP content of the culture.)

For data set [4], the target named is T1, Eukaryotic translation initiation factor 2-alpha kinase 3 (Rattus norvegicus) (UniProt Q9Z1Z1).
T1 sequence (whole entry): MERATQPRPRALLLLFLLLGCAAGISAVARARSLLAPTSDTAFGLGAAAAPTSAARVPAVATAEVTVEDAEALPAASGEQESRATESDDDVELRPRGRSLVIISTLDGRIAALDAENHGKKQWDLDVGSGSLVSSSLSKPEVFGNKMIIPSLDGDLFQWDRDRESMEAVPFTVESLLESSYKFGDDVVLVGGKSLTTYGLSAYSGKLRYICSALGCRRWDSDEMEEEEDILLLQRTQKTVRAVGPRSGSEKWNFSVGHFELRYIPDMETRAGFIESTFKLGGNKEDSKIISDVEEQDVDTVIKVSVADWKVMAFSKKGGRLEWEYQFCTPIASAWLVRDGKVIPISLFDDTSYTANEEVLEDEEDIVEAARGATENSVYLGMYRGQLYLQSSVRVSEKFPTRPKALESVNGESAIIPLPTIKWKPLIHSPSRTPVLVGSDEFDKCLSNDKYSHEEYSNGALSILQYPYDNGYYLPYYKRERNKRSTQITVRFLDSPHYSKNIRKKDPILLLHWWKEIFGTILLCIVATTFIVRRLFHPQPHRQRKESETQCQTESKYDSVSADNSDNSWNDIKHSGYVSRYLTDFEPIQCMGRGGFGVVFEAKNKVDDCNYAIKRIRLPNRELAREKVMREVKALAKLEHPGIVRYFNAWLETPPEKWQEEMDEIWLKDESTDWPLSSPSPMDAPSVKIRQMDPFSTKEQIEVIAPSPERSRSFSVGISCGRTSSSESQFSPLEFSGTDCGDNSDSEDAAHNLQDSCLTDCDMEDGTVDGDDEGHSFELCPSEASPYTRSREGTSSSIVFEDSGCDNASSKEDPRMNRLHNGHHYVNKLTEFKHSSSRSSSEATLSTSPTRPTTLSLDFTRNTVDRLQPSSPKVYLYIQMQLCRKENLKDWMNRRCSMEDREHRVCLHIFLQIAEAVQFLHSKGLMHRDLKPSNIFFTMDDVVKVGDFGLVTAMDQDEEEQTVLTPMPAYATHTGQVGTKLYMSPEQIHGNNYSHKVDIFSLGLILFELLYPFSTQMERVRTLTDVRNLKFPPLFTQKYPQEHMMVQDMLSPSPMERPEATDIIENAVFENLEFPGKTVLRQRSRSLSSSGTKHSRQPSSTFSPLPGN
Nature of the data set: Inhibition of tunicamycin ER stress-induced PERK activation in rat INS-1 cells assessed as suppression of tunicamycin-induced increase in CHOP protein levels up to 10 uM after 8 hrs by Western blot analysis. The data set is classed as cell-based. In a few lines: (§2)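 INS-1 cells were exposed to tunicamycin 0.1 μg/mL with compound or DMSO for 8 h. Lysates were immunoblotted for ATF4 and CHOP (1:1000). Bands were quantified by densitometry and normalized to α-tubulin; 3 independent experiments.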

Data set [5] addresses T1, Eukaryotic translation initiation factor 2-alpha kinase 3 (Rattus norvegicus). Nature of the data set: Inhibition of PERK activation in rat INS-1 cells assessed as suppression of tunicamycin-induced increase in ATF4 mRNA levels up to 10 uM after 8 hrs by qRT-PCR analysis. Type of data set: cell-based. An outline of the steps: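 INS-1 cells, 4×10^5 per well, were exposed to tunicamycin 0.1 μg/mL with compound or DMSO for 8 h. qRT-PCR for ATF4, CHOP, Bip, GRP94, or spliced XBP1 using splicing-specific primers. Values were normalized to cyclophilin A by ΔΔCt and given as fold over untreated control. Triplicate wells, 3 independent experiments.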

For data set [6], the system named is INS1. The data set can be described thus: Cytotoxicity against rat INS-1 cells assessed as reduction in cell viability up to 10 uM after 3 days by CellTiter-Glo assay. The note with it: ins1, 72 h. The data set is classed as cell-based. In a few lines: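 INS-1 cells, 3×10^3 per well, were given compound or DMSO alone (no tunicamycin) for 72 h. Intracellular ATP was read by luminescence and expressed as fold of untreated cells. Triplicate wells, three independent experiments.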

Data set [7] relates to INS1. The data set can be described thus: Protection against tunicamycin ER stress-induced suppression of INS2 mRNA expression in rat INS-1 cells up to 1 uM after 24 hrs by qRT-PCR analysis. The data set is classed as functional, cell-based. In a few lines:
(§3)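 INS-1 cells were exposed to tunicamycin 0.1 μg/mL with compound or DMSO for 24 h. INS1, INS2, PDX1 and MafA mRNA were measured by qRT-PCR and normalized to cyclophilin A by the comparative Ct method. Triplicate wells, 3 independent experiments.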

Data set [8] concerns INS1. Nature of the data set: Protection against tunicamycin ER stress-induced suppression of MafA mRNA expression in rat INS-1 cells up to 1 uM after 24 hrs by qRT-PCR analysis. Type of data set: functional, cell-based. An outline of the steps:
as §3
A general note: In qPCR the cycle at which signal appears reflects the starting amount.

Data set [9] has as its target T1, Eukaryotic translation initiation factor 2-alpha kinase 3 (Rattus norvegicus). The data set can be described thus: Inhibition of tunicamycin ER stress-induced PERK activation in rat INS-1 cells assessed as suppression of tunicamycin-induced increase in ATF4 protein levels up to 10 uM after 8 hrs by Western blot analysis. The data set is classed as cell-based. In a few lines: as §2
(Immunoblotting shows a protein as a band on a membrane.)

Data set [10] deals with Mus musculus. The data set can be described thus: Antidiabetic activity in STZ-induced diabetic overnight fasted C57BL/6 mouse model assessed as blood glucose level at 5 mg/kg, ip administrated qd with streptozotocin for 5 days followed by compound administration alone for 2 more weeks measured at 30 mins post last dose relative to control. Type of data set: functional, organism-based. In a few lines:
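Same STZ/compound i.p. regimen in male C57BL/6 mice, vehicle group as control. Intraperitoneal glucose tolerance test in overnight-fasted mice: glucose 2 g/kg i.p., blood glucose read at set times after the glucose load.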

Data set [11] has as its system Mus musculus. The data set can be described thus: Antidiabetic activity in STZ-induced diabetic C57BL/6 mouse model assessed as blood glucose level at 5 mg/kg, ip administrated qd with streptozotocin for 5 days followed by compound administration alone for 2 more weeks measured on every third day during 5 hr fasting (reference value: 422 mg/dL). Type of data set: functional.

In data set [12] the test system is Mus musculus. Nature of the data set: Antidiabetic activity in STZ-induced diabetic C57BL/6 mouse model assessed as total pancreatic islet beta-cell area at 5 mg/kg, ip administrated qd with streptozotocin for 5 days followed by compound administration alone for 2 more weeks by DAPI-staining based confocal microscopic analysis (reference value: 30.2 +/- 7.9%). The data set is classed as functional. In a few lines: as §1

Turning to `O=C(NCc1ccc(C(F)(F)F)cc1)c1cccc(CN2CCCCC2)c1`, the result in [1], in data set [7], in data set [8] and in [10] was Active. The Activity entry in data set [2] was “Non-Toxic”; in [3] it was “Dose-dependent effect”; in data set [6] it was “Non-Toxic”; in data set [11], 314 mg/dL; in data set [12] it was 67.4%. For the same molecule, the inhibition entry in [4], in [5] and in data set [9] was “Active” throughout.
